Data from ChEMBL document CHEMBL1125136, “Quinolone antibacterial agents substituted at the 7-position with spiroamines. Synthesis and structure-activity relationships” (1990).
≈ marks a conversion by molar mass, not a printed value.

Columns and labels:
Escherichia coli [1] = assay: In vivo protective dose for mouse protection assay in Escherichia coli Vogel after peroral administration; type: functional; details: po, read-out: PD50
Method in brief: (§1)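 Female Charles River CD-1 mice were given an acute, lethal, systemic infection. A single dose of compound was given at the time of challenge, by the route stated in the line, with 16 animals per dose level. The read-out is the median protective dose (PD50, mg/kg). Per the footnote, values come from 16 animals per test, with a mean variation of ±34%.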

Escherichia coli [2] = assay: In vivo protective dose was determined in mouse protection assay in Escherichia coli Vogel after subcutaneous administration; type: functional; details: sc, read-out: PD50; method in brief: as §1
Enterobacter cloacae = assay: Evaluated for minimum inhibitory concentration against gram-negative bacteria Enterobacter cloacae HA 2646; type: functional
Escherichia coli [3] = assay: Evaluated for minimum concentration needed to produce linear DNA at an intensity relative to oxolinic acid at 10 mg/mL. by gyrase mediated cleavage of DNA in Escherichia coli 560.; type: functional; details: read-out: MIC
Escherichia coli [4] = assay: Evaluated for minimum inhibitory concentration against gram-negative bacteria Escherichia coli Vogel; type: functional
Method in brief: (§2)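 Broth microdilution MIC by standard technique. Values come from duplicate experiments and are stated as accurate to ±50%.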

Klebsiella pneumoniae = assay: Evaluated for minimum inhibitory concentration against gram-negative bacteria Klebsiella pneumoniae MGH-2; type: functional; method in brief: as §2
Pseudomonas aeruginosa = assay: Evaluated for minimum inhibitory concentration against gram-negative bacteria Pseudomonas aeruginosa UI-18; type: functional; method in brief: as §2
Pseudomonas = assay: Evaluated for minimum inhibitory concentration against gram-negative bacteria Pseudomonas rettgeri H1771; type: functional; method in brief: as §2
[5] = Evaluated for minimum inhibitory concentration against […] bacteria […] SV-1; type: functional; method in brief: as §2
Staphylococcus aureus [6] = assay: Evaluated for minimum inhibitory concentration against […] bacteria Staphylococcus aureus H228; type: functional; method in brief: as §2
Staphylococcus aureus [7] = assay: Evaluated for minimum inhibitory concentration against […] bacteria Staphylococcus aureus UC-76; type: functional; method in brief: as §2
Streptococcus pyogenes = assay: Evaluated for minimum inhibitory concentration against gram-positive bacteria Streptococcus pyogenes C203
Enterococcus faecalis = assay: Evaluated for minimum inhibitory concentration against gram-positive bacteria Staphylococcus faecalis MGH-2

| SMILES | ED50 (Escherichia coli [1]) [mg/kg] | ED50 (Escherichia coli [2]) [mg/kg] | MIC (Enterobacter cloacae) [µg/mL] | minimum concentration for gyrase-mediated DNA cleavage (Escherichia coli [3]) [µg/mL] | MIC (Escherichia coli [4]) [µg/mL] | MIC (Klebsiella pneumoniae) [µg/mL] | MIC (Pseudomonas aeruginosa) [µg/mL] | MIC (Pseudomonas) [µg/mL] | MIC [5] [µg/mL] | MIC (Staphylococcus aureus [6]) [µg/mL] | MIC (Staphylococcus aureus [7]) [µg/mL] | MIC (Streptococcus pyogenes) [µg/mL] | MIC (Enterococcus faecalis) [µg/mL] |
| --- | --- | --- | --- | --- | --- | --- | --- | --- | --- | --- | --- | --- | --- |
| CCn1cc(C(=O)O)c(=O)c2cc(F)c(N3CCC4(CCNC4)C3)nc21.Cl (stereo unspecified) | > 100 | 28 | 0.8 | 5 | 0.8 | 3.1 | 0.8 | 12.5 | 0.8 | 3.1 | 0.4 | 0.2 | 1.6 |
| O=C(O)c1cn(C2CC2)c2cc(N3CCNCC3)c(F)cc2c1=O [CIPROFLOXACIN] | – | – | – | – | 0.025 (≈ 0.0754 µM) | 0.025 (≈ 0.0754 µM) | 0.1 (≈ 0.302 µM) | 0.025 (≈ 0.0754 µM) | 0.4 (≈ 1.21 µM) | 1.6 (≈ 4.83 µM) | 0.1 (≈ 0.302 µM) | 0.2 (≈ 0.604 µM) | 0.4 (≈ 1.21 µM) |
| CCn1cc(C(=O)O)c(=O)c2c(F)c(F)c(N3CCC4(CCN(C)C4)C3)c(F)c21 (stereo unspecified) | 22 | 12.5 | 0.8 (≈ 1.95 µM) | 5 | 0.8 (≈ 1.95 µM) | 1.6 (≈ 3.91 µM) | 6.3 (≈ 15.4 µM) | 6.3 (≈ 15.4 µM) | 0.8 (≈ 1.95 µM) | 0.8 (≈ 1.95 µM) | 0.2 (≈ 0.489 µM) | 1.6 (≈ 3.91 µM) | 1.6 (≈ 3.91 µM) |
| CCn1cc(C(=O)O)c(=O)c2cc(F)c(N3CCCC4(CCCNC4)C3)nc21 (stereo unspecified) | – | – | 25 (≈ 64.4 µM) | 50 | 12.5 (≈ 32.2 µM) | 25 (≈ 64.4 µM) | 50 (≈ 129 µM) | 100 (≈ 257 µM) | 12.5 (≈ 32.2 µM) | 6.3 (≈ 16.2 µM) | 3.1 (≈ 7.98 µM) | 50 (≈ 129 µM) | 12.5 (≈ 32.2 µM) |
| CCn1cc(C(=O)O)c(=O)c2cc(F)c(N3CCNCC3)cc21 [NORFLOXACIN] | – | – | 0.1 (≈ 0.313 µM) | 5.2 | 0.1 (≈ 0.313 µM) | 0.2 (≈ 0.626 µM) | 0.8 (≈ 2.51 µM) | 0.2 (≈ 0.626 µM) | 3.1 (≈ 9.71 µM) | 3.1 (≈ 9.71 µM) | 0.4 (≈ 1.25 µM) | 3.1 (≈ 9.71 µM) | 3.1 (≈ 9.71 µM) |
| NC1CCN(c2c(F)cc3c(=O)c(C(=O)O)cn(C4CC4)c3c2F)C1 (stereo unspecified) | – | – | 0.025 (≈ 0.0716 µM) | 0.1 | 0.013 (≈ 0.0372 µM) | 0.025 (≈ 0.0716 µM) | 0.1 (≈ 0.286 µM) | 0.05 (≈ 0.143 µM) | 0.05 (≈ 0.143 µM) | 0.05 (≈ 0.143 µM) | 0.025 (≈ 0.0716 µM) | 0.25 (≈ 0.716 µM) | 0.05 (≈ 0.143 µM) |
| CCn1cc(C(=O)O)c(=O)c2cc(F)c(N3CCC4(CCN(C)C4)C3)cc21 (stereo unspecified) | – | – | 0.2 (≈ 0.536 µM) | 5 | 0.2 (≈ 0.536 µM) | 0.8 (≈ 2.14 µM) | 3.1 (≈ 8.3 µM) | 3.1 (≈ 8.3 µM) | 0.4 (≈ 1.07 µM) | 0.8 (≈ 2.14 µM) | 0.1 (≈ 0.268 µM) | 0.4 (≈ 1.07 µM) | 0.4 (≈ 1.07 µM) |
| CC1COc2c(N3CCC4(CCN(C)C4)C3)c(F)c(N)c3c(=O)c(C(=O)O)cn1c23 (stereo unspecified) | – | – | 0.4 (≈ 0.96 µM) | 1 | 0.4 (≈ 0.96 µM) | 0.8 (≈ 1.92 µM) | 12.5 (≈ 30 µM) | 6.3 (≈ 15.1 µM) | 0.4 (≈ 0.96 µM) | 0.4 (≈ 0.96 µM) | 0.1 (≈ 0.24 µM) | 0.2 (≈ 0.48 µM) | 0.4 (≈ 0.96 µM) |
| CCNCC1CCN(c2c(F)cc3c(=O)c(C(=O)O)cn(C4CC4)c3c2F)C1 (stereo unspecified) [PD-117558] | – | – | 0.1 (≈ 0.255 µM) | 0.25 | 0.05 (≈ 0.128 µM) | 0.1 (≈ 0.255 µM) | 0.4 (≈ 1.02 µM) | 0.2 (≈ 0.511 µM) | 0.025 (≈ 0.0639 µM) | 0.025 (≈ 0.0639 µM) | 0.006 (≈ 0.0153 µM) | 0.025 (≈ 0.0639 µM) | 0.025 (≈ 0.0639 µM) |
| CCn1cc(C(=O)O)c(=O)c2cc(F)c(N3CCC(N)C3)c(F)c21 (stereo unspecified) | – | – | 0.1 (≈ 0.296 µM) | 1 | 0.05 (≈ 0.148 µM) | 0.2 (≈ 0.593 µM) | 0.4 (≈ 1.19 µM) | 0.2 (≈ 0.593 µM) | 0.4 (≈ 1.19 µM) | 0.4 (≈ 1.19 µM) | 0.05 (≈ 0.148 µM) | 0.4 (≈ 1.19 µM) | 0.8 (≈ 2.37 µM) |
| CCn1cc(C(=O)O)c(=O)c2cc(F)c(N3CCC4(CCCN4)C3)c(F)c21.Cl (stereo unspecified) | – | – | 0.2 | 2.5 | 0.2 | 0.4 | 1.6 | 0.8 | 1.6 | 1.6 | 0.8 | 1.6 | 3.1 |
| CCNCC1CCN(c2c(F)cc3c(=O)c(C(=O)O)cn(CC)c3c2F)C1 (stereo unspecified) [MERAFLOXACIN] | – | – | 0.2 (≈ 0.527 µM) | 2.5 | 0.1 (≈ 0.264 µM) | 0.2 (≈ 0.527 µM) | 1.6 (≈ 4.22 µM) | 0.4 (≈ 1.05 µM) | 0.1 (≈ 0.264 µM) | 0.1 (≈ 0.264 µM) | 0.05 (≈ 0.132 µM) | 0.1 (≈ 0.264 µM) | 0.1 (≈ 0.264 µM) |
| CCN1CCC2(CCN(c3c(F)cc4c(=O)c(C(=O)O)cn(C5CC5)c4c3F)C2)C1 (stereo unspecified) | – | – | 0.2 (≈ 0.479 µM) | 0.5 | 0.1 (≈ 0.24 µM) | 0.2 (≈ 0.479 µM) | 1.6 (≈ 3.83 µM) | 0.4 (≈ 0.958 µM) | 0.2 (≈ 0.479 µM) | 0.1 (≈ 0.24 µM) | 0.025 (≈ 0.0599 µM) | 0.2 (≈ 0.479 µM) | 0.1 (≈ 0.24 µM) |
| CC1COc2c(N3CCN(C)CC3)c(F)cc3c(=O)c(C(=O)O)cn1c23 (stereo unspecified) [OFLOXACIN] | – | – | 0.1 (≈ 0.277 µM) | 6.2 | 0.2 (≈ 0.553 µM) | 0.2 (≈ 0.553 µM) | 1.6 (≈ 4.43 µM) | 0.4 (≈ 1.11 µM) | 0.4 (≈ 1.11 µM) | 3.1 (≈ 8.58 µM) | 0.4 (≈ 1.11 µM) | 3.1 (≈ 8.58 µM) | 6.3 (≈ 17.4 µM) |
